Bioassay records: PubChem, several laboratories
The full list was thinned out, with hits kept by preference.
ABCB1 block – blocks JC-1 efflux by human ABCB1 transporter; AID 1326; P08183; CCRF-Adr cells, flow cytometry; 0.067% of 190,000 active; inhibition, % at 6.6 µM; in the data active = inhibition above about 40%;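 note: 0% = vehicle and 100% = reference inhibitor; higher value means more JC-1 retained so stronger ABCB1 efflux block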
Avidin fluor – avidin bead compound fluorescence profile; Avidin beads, compound fluorescence 488/530 nm, flow cytometry; hits give high values; fluorescence (KMESF) at 10 µM; 0.38% of 220,000 active; in the data active = fluorescence above about 47
PKD1 kinase inh – PKD1 (human) kinase inhibition | PKD1 kinase fluorescence polarization assay | inhibition, % (concentration not given with the values) | 0.056% of 200,000 active | AID 797
Target sequence (Q15139 whole entry, looked up): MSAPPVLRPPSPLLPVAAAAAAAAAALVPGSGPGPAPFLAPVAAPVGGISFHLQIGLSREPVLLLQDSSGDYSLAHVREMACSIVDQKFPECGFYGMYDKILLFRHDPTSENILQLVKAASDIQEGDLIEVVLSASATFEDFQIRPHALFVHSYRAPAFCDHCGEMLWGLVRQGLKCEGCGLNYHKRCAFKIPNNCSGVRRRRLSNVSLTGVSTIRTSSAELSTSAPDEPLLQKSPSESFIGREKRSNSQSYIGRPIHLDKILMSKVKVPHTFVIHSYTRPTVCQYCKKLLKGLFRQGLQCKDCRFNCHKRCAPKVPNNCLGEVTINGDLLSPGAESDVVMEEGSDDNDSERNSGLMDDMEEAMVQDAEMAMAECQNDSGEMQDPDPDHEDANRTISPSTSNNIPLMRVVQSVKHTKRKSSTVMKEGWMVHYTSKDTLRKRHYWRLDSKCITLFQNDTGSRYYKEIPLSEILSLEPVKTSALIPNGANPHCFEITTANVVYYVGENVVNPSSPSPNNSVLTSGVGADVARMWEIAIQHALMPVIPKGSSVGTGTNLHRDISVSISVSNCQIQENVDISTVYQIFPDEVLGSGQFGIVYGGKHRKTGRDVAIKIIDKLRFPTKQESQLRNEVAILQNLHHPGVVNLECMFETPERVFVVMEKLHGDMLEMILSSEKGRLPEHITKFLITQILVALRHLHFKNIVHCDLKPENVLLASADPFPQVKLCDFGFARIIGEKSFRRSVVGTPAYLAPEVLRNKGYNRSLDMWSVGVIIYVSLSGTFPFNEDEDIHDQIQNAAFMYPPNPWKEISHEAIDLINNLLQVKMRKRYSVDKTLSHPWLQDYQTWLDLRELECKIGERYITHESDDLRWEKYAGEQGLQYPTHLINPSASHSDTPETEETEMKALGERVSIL
ABCG2 inh – blocks JC-1 efflux by human ABCG2 transporter | IgMXP3 cells, flow cytometry | 0.1% of 190,000 active | inhibition, % at 6.6 µM | Q9UNQ0;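 active = inhibition above 80%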;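 note: 0% = DMSO and 100% = nicardipine control wells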
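System: two drug-resistant human cell lines, ABCG2 and ABCB1; controls: nicardipine high and DMSO low controls; times: 10 min exposure at 25 °C with rotation, no wash; detection: flow cytometry of retained JC-1 fluorescence; read-out basis: percent efflux inhibition, scaled nicardipine 100% to DMSO 0%; doses: one concentration, 6.6 µM final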
GSH bead fluor – GSH bead compound fluorescence profile; GSH beads flow cytometry, compound fluorescence 488/530 nm; hits give high values; fluorescence (KMESF) at 10 µM; 0.25% of 190,000 active; in the data active = fluorescence above about 89;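 note: glutathione beads carrying GST-tagged Bcl family fusion proteins plus one bare bead set; values are compound well signal with DMSO vehicle wells as background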
L major viab – reduces viability of Leishmania major promastigotes; resazurin fluorescence viability; AID 1063; 9% of 200,000 active; inhibition, % at 10 µM;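 note: promastigotes grown with compound for 44 hours at 28 °C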
* = called active by the depositor. Cut-off read from the data, not from the text of the source, unless noted: active = inhibition above about 50%; inactive = the rest.

Results for Cc1ccc(Nc2nc(N)nc(CN3CCN(Cc4ccc5c(c4)OCO5)CC3)n2)cc1Cl ?
ABCB1 block: 0.5; Avidin fluor: 7; PKD1 kinase inh: -4.9; ABCG2 inh: 1.3; GSH bead fluor: 20; L major viab: 70.1*

Results for COC(=O)N/N=C/c1cn(CC(C)COc2ccccc2)c2ccccc12 (stereo not given) ?
ABCB1 block: 2.9; Avidin fluor: 9; PKD1 kinase inh: 0.3; ABCG2 inh: 39.8; GSH bead fluor: 11; L major viab: 15.0

Results for CCOC(=O)c1c(-c2ccccc2)oc2ccc(O)c(CN3CCCC3)c12 ?
ABCB1 block: 3.3; Avidin fluor: 14; PKD1 kinase inh: -0.1; ABCG2 inh: 41.5; GSH bead fluor: 28; L major viab: 99.1*

What do the screens show for `CN(CC(O)COc1c(F)cc(Br)cc1F)C1CCCCC1` (stereo not given)?
ABCB1 block: 1.1; Avidin fluor: 5; PKD1 kinase inh: -1.5; ABCG2 inh: -1.7; GSH bead fluor: 7; L major viab: 84.5*

Results for O=C(NNC(=O)C1CCN(Cc2ccccc2)CC1)c1cccs1 ?
ABCB1 block: 0.6; Avidin fluor: 6; PKD1 kinase inh: -3.1; ABCG2 inh: 1.5; GSH bead fluor: 12; L major viab: -7.4

How did Cc1cc(C)cc(OCC(=O)O/N=C(\N)c2cccnc2)c1 do in these assays?
Avidin fluor: 6

Results for CN(C)C(=O)c1cn(-c2ccccc2)nc1-c1cc2ccccc2o1 ?
ABCB1 block: 0.3; Avidin fluor: 5; PKD1 kinase inh: -4.5; ABCG2 inh: 1.0; GSH bead fluor: 22; L major viab: 4.0

Results for CC1CCCN(CCOc2ccc(Br)cc2)C1 (stereo not given) ?
ABCB1 block: -0.9; Avidin fluor: 14; PKD1 kinase inh: -7.6; ABCG2 inh: -2.6; GSH bead fluor: 11; L major viab: 51.3*

What do the screens show for `C=CCc1ccc(OCC(O)CN2CCCCC2)c(OC)c1` (stereo not given)?
ABCB1 block: 0.1; Avidin fluor: 9; PKD1 kinase inh: -18.8; ABCG2 inh: -0.2; GSH bead fluor: 32; L major viab: 77.8*

How did COc1cc(/C=N/NC(=O)CCN2CCN(Cc3ccccc3)CC2)cc(OC)c1OC do in these assays?
ABCB1 block: 0.4; Avidin fluor: 12; PKD1 kinase inh: 1.4; ABCG2 inh: 7.7; GSH bead fluor: 10; L major viab: 52.2*

What do the screens show for `O=C(NNC(=O)c1ccc(SCC2CCCO2)c([N+](=O)[O-])c1)c1ccc(F)cc1` (stereo not given)?
ABCB1 block: 1.4; Avidin fluor: 22; PKD1 kinase inh: -2.2; ABCG2 inh: 20.2; GSH bead fluor: 20; L major viab: -7.8

How did OCCC1CN(Cc2cccc(-n3cccn3)c2)CCN1Cc1ccccc1 (stereo not given) do in these assays?
ABCB1 block: 1.0; Avidin fluor: 9; PKD1 kinase inh: 0.8; ABCG2 inh: 2.2; GSH bead fluor: 12; L major viab: 79.0*

How did CCC(C)/C(C)=N/NC(=O)c1ccc(COc2ccc(Cl)c(C)c2)cc1 (stereo not given) do in these assays?
ABCB1 block: -0.6; Avidin fluor: 6; PKD1 kinase inh: -20.2; ABCG2 inh: -4.6; GSH bead fluor: 6; L major viab: 0.3

How did CCOC(=O)N1CCN(C(=O)c2ccc(C)c(S(=O)(=O)Nc3cccc(C)c3C)c2)CC1 do in these assays?
ABCB1 block: 2.2; Avidin fluor: 20; PKD1 kinase inh: -6.2; ABCG2 inh: 7.6; GSH bead fluor: 25; L major viab: 98.2*

What do the screens show for `COc1ccc(C(=O)Oc2c(CN3CCOCC3)cc(Cl)c3cccnc23)cc1`?
ABCB1 block: 1.8; Avidin fluor: 16; PKD1 kinase inh: 1.9; ABCG2 inh: 3.0; GSH bead fluor: 22; L major viab: 96.8*

Results for O=C(c1ccc(Cl)cc1)c1ccc(OCC(O)CN2CCOCC2)cc1 (stereo not given) ?
ABCB1 block: 0.4; Avidin fluor: 18; PKD1 kinase inh: 3.2; ABCG2 inh: 26.1; GSH bead fluor: 34; L major viab: 63.0*

What do the screens show for `COc1cc(C(=O)NC(=S)NNC(=O)c2cnccn2)cc(OC)c1OC`?
ABCB1 block: 1.3; Avidin fluor: 19; PKD1 kinase inh: 4.5; ABCG2 inh: 14.1; GSH bead fluor: 15; L major viab: 100.4*

How did COc1ccc(OCC2c3cc(OC)c(OC)cc3CCN2C(=O)C(C)C)cc1 (stereo not given) do in these assays?
ABCB1 block: 0.9; Avidin fluor: 11; PKD1 kinase inh: -7.7; ABCG2 inh: 1.1; GSH bead fluor: 16; L major viab: 29.9

Results for Cc1ccc(S(=O)(=O)Nc2ccc3c4c(cccc24)CC3)c(C)c1 ?
PKD1 kinase inh: -0.6; L major viab: 5.5

What do the screens show for `CC1=C(C(=O)c2ccccc2)C(c2ccc(OC(F)F)cc2)NC(=S)N1` (stereo not given)?
ABCB1 block: -1.5; Avidin fluor: 15; PKD1 kinase inh: -6.2; ABCG2 inh: -2.3; GSH bead fluor: 14; L major viab: 24.2

How did O=C(CC(c1ccc(F)cc1)c1ccco1)Nc1nccs1 (stereo not given) do in these assays?
ABCB1 block: 0.3; Avidin fluor: 11; PKD1 kinase inh: -4.6; ABCG2 inh: 1.5; GSH bead fluor: 13; L major viab: -0.9

What do the screens show for `Cc1ccc(C2C3=C(CC(C)(C)CC3=O)Nc3onc(C)c32)cc1` (stereo not given)?
ABCB1 block: 0.2; PKD1 kinase inh: -3.1; ABCG2 inh: -0.3; GSH bead fluor: 35; L major viab: 52.9*

What do the screens show for `Cn1nnnc1SCC(=O)N1c2ccccc2CCc2ccccc21`?
ABCB1 block: 1.2; Avidin fluor: 15; PKD1 kinase inh: 5.8; ABCG2 inh: 3.1; GSH bead fluor: 25; L major viab: -1.8

What do the screens show for `Cc1nc2cc(-c3ccc(Cl)cc3)nn2c(NCCN(C)C)c1C`?
ABCB1 block: 6.6; Avidin fluor: 12; PKD1 kinase inh: 1.5; ABCG2 inh: 15.2; GSH bead fluor: 18; L major viab: 100.3*

Results for CN(C)c1cc[n+](CC(=O)c2ccc(OC(F)F)cc2)cc1 ?
Avidin fluor: 10

Results for O=C(c1ccc2ccccc2c1)N1CCN(c2ccc(C(F)(F)F)cn2)CC1 ?
ABCB1 block: -0.1; Avidin fluor: 10; PKD1 kinase inh: -0.8; ABCG2 inh: -0.3; GSH bead fluor: 50; L major viab: 98.1*

What do the screens show for `Cc1ccc(NC(=S)N(CCCN2CCOCC2)Cc2ccccn2)cc1`?
ABCB1 block: 0.6; Avidin fluor: 9; PKD1 kinase inh: -1.2; ABCG2 inh: 1.2; GSH bead fluor: 14; L major viab: 1.4

How did Cc1ccc(C2=NN(CCC(=O)NCCC(C)C)C(=O)CC2)cc1 do in these assays?
ABCB1 block: 0.2; Avidin fluor: 13; PKD1 kinase inh: -15.7; ABCG2 inh: 3.0; GSH bead fluor: 21; L major viab: 72.9*

What do the screens show for `COc1cc(-c2cc(C(=O)Nc3c(Cl)cc(Cl)cc3Cl)c3ccccc3n2)cc(OC)c1OC`?
ABCB1 block: 18.9; Avidin fluor: 13; PKD1 kinase inh: -14.2; ABCG2 inh: 20.6; GSH bead fluor: 7; L major viab: 81.3*
